The values that follow come from PMC5026623 (Circulation research, 2016).

The target in the assay is apoA1 (Homo sapiens, UniProt P02647). Nature of the assay: surface plasmon resonance, protein immobilised on CM5 chip. The format is binding. The essentials:
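Biosensor binding-kinetics run: apoA1 covalently coupled to a CM5 sensor chip, with apoA2 and apoE coupled the same way for comparison. Kinetics of test lipid binding to the immobilised protein recorded.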
(Surface plasmon resonance follows binding to a sensor surface in real time, without labels.)

Sequence of apoA1 (P02647 25-267): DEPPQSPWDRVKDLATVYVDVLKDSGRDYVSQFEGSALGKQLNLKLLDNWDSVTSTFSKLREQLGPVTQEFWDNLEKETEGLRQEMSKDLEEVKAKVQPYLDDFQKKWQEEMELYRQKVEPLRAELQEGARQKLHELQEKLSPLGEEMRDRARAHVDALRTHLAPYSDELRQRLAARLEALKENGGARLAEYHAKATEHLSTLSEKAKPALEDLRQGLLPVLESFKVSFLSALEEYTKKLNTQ

PIP2 had a Kd of 140 nM.

Usually Kd stands for the constant that tells how readily two partners part at equilibrium. Lower therefore signals tighter binding.
